The values below come from article PMC2767179 (Bioorganic & medicinal chemistry letters, 2009).

Data set [1] relates to Src-induced oncogenic transformation in CEF. The class given is cell-based, chicken. Particulars: CEF infected with Prague strain of Rous sarcoma virus.
The subject of data set [2] is Jun-induced oncogenic transformation in CEF. The data set is classed as cell-based, chicken. Conditions: CEF infected with avian sarcoma virus 17.
A further data set concerns CEF. Kind of data set: Intrinsic cytotoxic activity for CEF. The class given is cell-based, chicken.
The subject of data set [3] is Myc-induced oncogenic transformation in chicken embryo fibroblasts (CEF). The data set is classed as cell-based. Conditions: for IC95, inhibition of foci formation: Myc-induced foci in CEF; for inhibition of foci formation: at 20 μM; for inhibition of foci formation / EOT (efficiency of transformation, no inhibition = 1): Myc-induced, CEF; for EOT (efficiency of transformation, no inhibition = 1): tested at 20 μM. A digest of the protocol:
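Chicken embryo fibroblasts infected with the RCAS viral vector expressing transforming chicken cellular Myc. Test compound added at 20 μM. Cultures maintained for three weeks, then foci in each well counted manually by eye. Result expressed as efficiency of transformation (EOT), with no inhibition = 1. Active candidates re-tested in iterative rounds.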

In another data set the test system is Myc/Max dimerization. Kind of data set: FRET assay for inhibition of Myc-Max dimerization. The data set is classed as binding.

With `Cc1cc(C)c(S(=O)(=O)N[C@@H](CNC(=O)[C@@H]2CN(C(=O)CC3CCN(C(=O)OC(C)(C)C)CC3)C[C@H]2C(=O)O)C(=O)OC(C)(C)C)c(C)c1` [compound 3, mycmycin-1], the “inhibitory activity for foci formation induced by Src” value in data set [1] is on record as “failed to exhibit inhibitory activity”. Also, in data set [2], the “inhibitory activity for foci formation induced by Jun” value is recorded as “failed to exhibit inhibitory activity”. Besides, in the data set on CEF, the “intrinsic cytotoxic activity for CEF” value is given as “neither possess an intrinsic cytotoxic acitivity”. Further, in data set [3], the “IC95, inhibition of foci formation” value came to 20 µM; the “inhibition of foci formation” value is given as “complete inhibition of foci formation”; the “EOT (efficiency of transformation, no inhibition = 1)” value came to 0.05. For the same molecule, in the data set on Myc/Max dimerization, the “inhibition of Myc/Max dimerization” value is “most effective inhibition”.
For the molecule `CNC(=O)[C@@H]1CN(C(=O)CCCCCNC(=O)OC(C)(C)C)C[C@H]1C(=O)NC[C@H](NS(=O)(=O)c1cc(Cl)sc1Cl)C(=O)OC(C)(C)C` [compound 4, mycmycin-2], in data set [1], the “inhibitory activity for foci formation induced by Src” value was “failed to exhibit inhibitory activity”. Further, in data set [2], the “inhibitory activity for foci formation induced by Jun” value was “failed to exhibit inhibitory activity”. The “intrinsic cytotoxic activity for CEF” value in the data set on CEF was “neither possess an intrinsic cytotoxic acitivity”. For the same molecule, in data set [3], the “IC95, inhibition of foci formation” value was determined as 20 µM; the “inhibition of foci formation” value is “complete inhibition of foci formation”; the “EOT (efficiency of transformation, no inhibition = 1)” value is on record as 0.05. The “inhibition of Myc/Max dimerization” value with Myc/Max dimerization is “less effective inhibition”.
